Laboratory results from ChEMBL document CHEMBL1153269, “Design and synthesis of new hydroxyethylamines as inhibitors of D-alanyl-D-lactate ligase (VanA) and D-alanyl-D-alanine ligase (DdlB)” (Bioorg Med Chem Lett, 2009).
pIC50: −log10 of the molar value. Calls of active or inactive are those of the source. No cut-off for these calls is given here.

Legend:
[1] = target: T1, Vancomycin/teicoplanin A-type resistance protein VanA (Enterococcus faecium) (UniProt P25051); test: Inhibition of Enterococcus faecium VanA at 10 mM by pyruvate kinase/lactate dehydrogenase coupled assay
T1 sequence (whole entry): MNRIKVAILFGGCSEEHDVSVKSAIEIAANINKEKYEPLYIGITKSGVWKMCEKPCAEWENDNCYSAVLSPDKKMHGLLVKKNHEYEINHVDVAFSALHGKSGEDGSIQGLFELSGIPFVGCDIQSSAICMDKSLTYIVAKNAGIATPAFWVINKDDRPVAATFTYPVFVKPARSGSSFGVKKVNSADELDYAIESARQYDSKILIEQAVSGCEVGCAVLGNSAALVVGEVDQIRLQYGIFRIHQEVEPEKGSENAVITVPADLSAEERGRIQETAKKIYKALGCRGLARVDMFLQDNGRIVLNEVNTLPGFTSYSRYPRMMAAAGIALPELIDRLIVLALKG
Outline: (§1)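 VanA measured by NADH depletion at 340 nm via PK/LDH coupling, 37 °C. Buffer 100 mM Hepes pH 7.5, 10 mM MgCl2, 10 mM KCl, 10% (v/v) DMSO ± compound; 2 mM PEP, 0.2 mM ATP, PK, LDH, NADH; substrates 8 mM D-Ala and 1.78 mM D-Lac; started by adding VanA.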

[2] = test system: Escherichia coli; test: Inhibition of Escherichia coli […] at 10 mM by pyruvate kinase/lactate dehydrogenase coupled assay
[3] = test system: Escherichia coli; test: Inhibition of Escherichia coli […] at 500 uM by pyruvate kinase/lactate dehydrogenase coupled assay
[4] = target: T1, Vancomycin/teicoplanin A-type resistance protein VanA (Enterococcus faecium); test: Inhibition of Enterococcus faecium VanA at 500 uM by pyruvate kinase/lactate dehydrogenase coupled assay; outline: as §1
[5] = Inhibition of Escherichia coli […] by pyruvate kinase/lactate dehydrogenase coupled assay
[6] = target: T2, Vancomycin/teicoplanin A-type resistance protein VanA (Enterococcus faecium, UniProt P25051); test: Inhibition of Enterococcus faecium VanA by pyruvate kinase/lactate dehydrogenase coupled assay; outline: as §1
T2 sequence (P25051 whole entry): T1 sequence (whole entry)

Activity [1]	Activity [2]	inhibition [3]	inhibition [4]	pIC50 [5]	pIC50 [6]	SMILES
inactive	inactive	–	–	–	–	O=S(=O)(NCC(O)CN1CCOCC1)c1ccc(F)cc1 (stereo unspecified)
–	–	inactive	inactive	–	–	COc1ccc(S(=O)(=O)NCC(CN2CCOCC2)OP(=O)(O)Oc2ccccc2)cc1 (stereo unspecified)
inactive	inactive	–	–	–	–	COc1ccc(S(=O)(=O)NCC(O)CN2CCOCC2)cc1 (stereo unspecified)
–	–	77%	75%	3.87	3.54	O=P(O)(O)OC(CNS(=O)(=O)c1ccc(F)cc1)CN1CCOCC1 (stereo unspecified)
–	–	inactive	65%	–	–	O=P(O)(Oc1ccccc1)OC(CNS(=O)(=O)c1ccc(F)cc1)CN1CCOCC1 (stereo unspecified)
–	–	83%	83%	3.96	3.65	COc1ccc(S(=O)(=O)NCC(CN2CCOCC2)OP(=O)(O)O)cc1 (stereo unspecified)
